One experiment addresses D(2) dopamine receptor (Rattus norvegicus, UniProt P61169). The experiment can be described thus: Binding affinity against Dopamine receptor D2 from rat using [3H]raclopride as radioligand. Put shortly:
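Washed Sprague–Dawley rat striatal membranes (200 μg protein) incubated with 3 nM [3H]raclopride in 120 mM NaCl/5 mM KCl/50 mM Tris-HCl pH 7.4, 60 min at room temperature. Nine concentrations in duplicate, 1% DMSO final. Nonspecific binding with 300 μM sulpiride.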

Experiment [1] has as its target T1, Glutamate NMDA receptor; Grin1/Grin2b (Rattus norvegicus, UniProt P35439+Q00960). The experiment can be described thus: Antagonistic activity against rat N-methyl-D-aspartate glutamate receptor 1/2B expressed in Xenopus oocytes. The format is functional, cell-based, Oocyte. The essentials:
(§1)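 Cloned NR1A/2B receptors in oocytes, recorded by two-electrode voltage clamp at -70 mV in nominally Ca2+-free Ringer (pH 7.4). Drugs are bath perfused, with final DMSO 0.1–1%. IC50 for inhibition of NMDA responses is fitted from partial 3–5 point curves, with the residual fractional response ('min') fixed at 0.15. Mean ± SEM.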

Experiment [2] concerns the target T2, Glutamate NMDA receptor; Grin1/Grin2c (Rattus norvegicus, UniProt P35439+Q00961). The experiment can be described thus: Antagonistic activity against rat N-methyl-D-aspartate glutamate receptor 1/2C expressed in Xenopus oocytes. The format is functional, cell-based, Oocyte. The essentials:
(§2)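 Two-electrode voltage clamp at -70 mV in nominally Ca2+-free Ringer (NaCl 115, KCl 2, BaCl2 1.8, HEPES 5 mM, pH 7.4). Drugs are given by bath perfusion at 7–10 mL/min, with final DMSO 0.1–1%. Inhibition of NMDA responses is measured, and IC50 is fitted from partial 3–5 point concentration–inhibition curves with a free residual minimum. Mean ± SEM, n as reported.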

Experiment [3] has as its target T3, Glutamate NMDA receptor; Grin1/Grin2a (Rattus norvegicus, UniProt P35439+Q00959). The experiment can be described thus: Antagonistic activity against rat N-methyl-D-aspartate glutamate receptor 1/2A, expressed in Xenopus oocytes. The format is functional, cell-based, Oocyte. The essentials:
as §2

Experiment [4] deals with T4, Adrenergic receptor alpha-1 (Rattus norvegicus, UniProt P15823+P23944+P43140).
T4 sequence (P15823 whole entry): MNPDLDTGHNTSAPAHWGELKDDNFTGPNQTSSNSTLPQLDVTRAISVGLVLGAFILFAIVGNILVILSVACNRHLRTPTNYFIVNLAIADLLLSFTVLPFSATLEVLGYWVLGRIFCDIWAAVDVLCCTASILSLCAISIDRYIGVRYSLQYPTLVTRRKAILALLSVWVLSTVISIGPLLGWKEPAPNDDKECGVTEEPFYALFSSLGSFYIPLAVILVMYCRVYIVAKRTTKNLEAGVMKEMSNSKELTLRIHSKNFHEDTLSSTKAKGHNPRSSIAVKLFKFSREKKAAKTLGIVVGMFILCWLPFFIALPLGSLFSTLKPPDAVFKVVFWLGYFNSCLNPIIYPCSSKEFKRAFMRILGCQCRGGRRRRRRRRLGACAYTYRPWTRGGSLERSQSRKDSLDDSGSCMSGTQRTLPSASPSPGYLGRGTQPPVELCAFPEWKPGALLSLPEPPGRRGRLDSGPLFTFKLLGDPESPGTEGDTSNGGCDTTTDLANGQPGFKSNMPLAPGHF
T4 sequence (P23944 whole entry): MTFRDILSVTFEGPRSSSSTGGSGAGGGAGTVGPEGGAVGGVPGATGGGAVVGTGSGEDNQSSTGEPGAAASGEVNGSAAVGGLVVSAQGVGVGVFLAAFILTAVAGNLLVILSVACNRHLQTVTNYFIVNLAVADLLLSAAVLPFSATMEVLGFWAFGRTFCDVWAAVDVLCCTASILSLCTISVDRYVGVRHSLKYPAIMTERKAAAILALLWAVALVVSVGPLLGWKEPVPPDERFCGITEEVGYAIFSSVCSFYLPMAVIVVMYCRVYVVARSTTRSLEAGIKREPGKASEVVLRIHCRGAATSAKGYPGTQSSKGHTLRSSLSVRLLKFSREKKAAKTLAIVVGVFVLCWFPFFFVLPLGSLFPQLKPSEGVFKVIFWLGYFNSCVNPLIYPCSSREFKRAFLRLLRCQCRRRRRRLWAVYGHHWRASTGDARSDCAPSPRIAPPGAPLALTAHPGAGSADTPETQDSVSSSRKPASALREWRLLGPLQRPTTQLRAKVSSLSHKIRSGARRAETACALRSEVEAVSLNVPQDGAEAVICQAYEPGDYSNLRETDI
T4 sequence (P43140 whole entry): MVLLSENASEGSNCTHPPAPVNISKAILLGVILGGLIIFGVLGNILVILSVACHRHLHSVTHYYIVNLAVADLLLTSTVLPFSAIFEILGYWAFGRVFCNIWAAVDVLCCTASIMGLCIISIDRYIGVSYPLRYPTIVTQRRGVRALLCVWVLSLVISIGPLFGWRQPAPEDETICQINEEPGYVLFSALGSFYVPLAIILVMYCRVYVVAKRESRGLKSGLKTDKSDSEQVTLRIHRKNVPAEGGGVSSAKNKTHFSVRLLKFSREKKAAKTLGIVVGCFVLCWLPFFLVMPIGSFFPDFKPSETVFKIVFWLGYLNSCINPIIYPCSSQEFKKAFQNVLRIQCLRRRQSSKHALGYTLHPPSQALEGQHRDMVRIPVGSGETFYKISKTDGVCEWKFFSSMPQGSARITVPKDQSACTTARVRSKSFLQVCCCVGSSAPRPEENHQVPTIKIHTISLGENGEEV
The experiment can be described thus: The compound was tested for binding affinity against Alpha-1 adrenergic receptor from rat using [3H]prazosin as radioligand. The format is protein assay. The essentials:
(§3)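 Rat cortical membranes (Sprague–Dawley, triple-washed; 200 μg protein) incubated with 0.8 nM [3H]prazosin in 140 mM NaCl/5 mM MgCl2/50 mM Tris-HCl pH 7.4, 60 min at room temperature. Nine concentrations in duplicate, 1% DMSO final. Nonspecific binding defined by 10 μM phentolamine.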

The target of experiment [5] is T3, Glutamate NMDA receptor; Grin1/Grin2a. The experiment in a line: Antagonistic activity against rat NR1A/2A receptor, expressed in Xenopus oocytes. The format is functional, cell-based, Oocyte. The essentials:
as §2

The target in experiment [6] is T1, Glutamate NMDA receptor; Grin1/Grin2b. The experiment can be described thus: Antagonistic activity against rat NR1A/2B receptor expressed in Xenopus oocytes. The format is functional, cell-based, Oocyte. The essentials: as §1
For experiment [7], the target named is T2, Glutamate NMDA receptor; Grin1/Grin2c. The experiment in a line: The compound was tested for antagonistic activity against rat NR1A/2C receptor expressed in Xenopus oocytes. The format is functional, cell-based, Oocyte. Put shortly: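 Drugs are given by bath perfusion at 7–10 mL/min, with final DMSO 0.1–1%. Inhibition of NMDA responses is measured, and IC50 is fitted from partial 3–5 point concentration–inhibition curves with a free residual minimum. Mean ± SEM, n as reported.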

Experiment [8] concerns the target T4, Adrenergic receptor alpha-1. The experiment can be described thus: Binding affinity against alpha-1 adrenergic receptor from rat using [3H]-prazosin as radioligand. The format is protein assay. The essentials:
as §3

T2 sequence (Q00961 whole entry, other chains not shown, the tested form may be a part): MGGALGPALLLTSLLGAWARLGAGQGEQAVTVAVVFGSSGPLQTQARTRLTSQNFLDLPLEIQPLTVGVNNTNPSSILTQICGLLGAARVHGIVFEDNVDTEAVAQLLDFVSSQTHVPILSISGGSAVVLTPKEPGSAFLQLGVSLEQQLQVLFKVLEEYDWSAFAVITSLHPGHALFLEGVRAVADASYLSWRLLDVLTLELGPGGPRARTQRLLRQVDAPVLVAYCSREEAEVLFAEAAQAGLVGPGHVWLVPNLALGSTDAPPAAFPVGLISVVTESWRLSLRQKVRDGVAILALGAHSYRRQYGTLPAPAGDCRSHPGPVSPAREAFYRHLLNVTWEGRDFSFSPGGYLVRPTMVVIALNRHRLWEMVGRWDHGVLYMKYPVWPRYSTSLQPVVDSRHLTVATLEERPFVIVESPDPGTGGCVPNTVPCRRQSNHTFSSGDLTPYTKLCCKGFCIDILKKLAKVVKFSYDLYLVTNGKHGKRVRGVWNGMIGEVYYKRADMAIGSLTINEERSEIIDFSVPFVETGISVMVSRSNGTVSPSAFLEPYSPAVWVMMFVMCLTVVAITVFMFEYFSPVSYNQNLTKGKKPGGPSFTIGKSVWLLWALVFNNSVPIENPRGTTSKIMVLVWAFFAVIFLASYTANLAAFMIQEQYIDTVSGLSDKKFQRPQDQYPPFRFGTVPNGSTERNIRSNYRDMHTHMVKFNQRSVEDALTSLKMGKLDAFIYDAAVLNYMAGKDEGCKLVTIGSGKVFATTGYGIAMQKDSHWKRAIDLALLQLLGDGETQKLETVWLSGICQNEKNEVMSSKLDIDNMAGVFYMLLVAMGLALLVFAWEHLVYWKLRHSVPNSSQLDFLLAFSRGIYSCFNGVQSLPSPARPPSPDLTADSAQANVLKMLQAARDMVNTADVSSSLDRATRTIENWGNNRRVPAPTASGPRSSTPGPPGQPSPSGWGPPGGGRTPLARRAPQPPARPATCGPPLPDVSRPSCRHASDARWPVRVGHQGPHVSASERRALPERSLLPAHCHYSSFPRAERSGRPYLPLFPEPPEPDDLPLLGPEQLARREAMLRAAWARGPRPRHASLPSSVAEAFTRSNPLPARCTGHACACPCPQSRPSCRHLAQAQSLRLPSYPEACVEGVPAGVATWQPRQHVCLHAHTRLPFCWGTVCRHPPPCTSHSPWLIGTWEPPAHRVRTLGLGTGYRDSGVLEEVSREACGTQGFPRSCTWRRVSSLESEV
Chain of D(2) dopamine receptor (P61169 whole entry): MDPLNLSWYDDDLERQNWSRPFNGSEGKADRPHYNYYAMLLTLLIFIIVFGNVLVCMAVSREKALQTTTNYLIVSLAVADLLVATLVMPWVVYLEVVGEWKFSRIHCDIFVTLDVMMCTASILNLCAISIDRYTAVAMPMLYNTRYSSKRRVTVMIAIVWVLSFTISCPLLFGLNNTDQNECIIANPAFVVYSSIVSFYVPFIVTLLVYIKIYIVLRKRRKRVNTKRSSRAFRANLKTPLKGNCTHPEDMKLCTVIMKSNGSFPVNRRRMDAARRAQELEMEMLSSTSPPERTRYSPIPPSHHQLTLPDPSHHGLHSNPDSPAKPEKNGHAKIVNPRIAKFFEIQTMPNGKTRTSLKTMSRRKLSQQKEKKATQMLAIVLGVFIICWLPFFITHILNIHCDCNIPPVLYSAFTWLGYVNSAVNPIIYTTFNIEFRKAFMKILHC
T1 sequence (Q00960 whole entry, other chains not shown, the tested form may be a part): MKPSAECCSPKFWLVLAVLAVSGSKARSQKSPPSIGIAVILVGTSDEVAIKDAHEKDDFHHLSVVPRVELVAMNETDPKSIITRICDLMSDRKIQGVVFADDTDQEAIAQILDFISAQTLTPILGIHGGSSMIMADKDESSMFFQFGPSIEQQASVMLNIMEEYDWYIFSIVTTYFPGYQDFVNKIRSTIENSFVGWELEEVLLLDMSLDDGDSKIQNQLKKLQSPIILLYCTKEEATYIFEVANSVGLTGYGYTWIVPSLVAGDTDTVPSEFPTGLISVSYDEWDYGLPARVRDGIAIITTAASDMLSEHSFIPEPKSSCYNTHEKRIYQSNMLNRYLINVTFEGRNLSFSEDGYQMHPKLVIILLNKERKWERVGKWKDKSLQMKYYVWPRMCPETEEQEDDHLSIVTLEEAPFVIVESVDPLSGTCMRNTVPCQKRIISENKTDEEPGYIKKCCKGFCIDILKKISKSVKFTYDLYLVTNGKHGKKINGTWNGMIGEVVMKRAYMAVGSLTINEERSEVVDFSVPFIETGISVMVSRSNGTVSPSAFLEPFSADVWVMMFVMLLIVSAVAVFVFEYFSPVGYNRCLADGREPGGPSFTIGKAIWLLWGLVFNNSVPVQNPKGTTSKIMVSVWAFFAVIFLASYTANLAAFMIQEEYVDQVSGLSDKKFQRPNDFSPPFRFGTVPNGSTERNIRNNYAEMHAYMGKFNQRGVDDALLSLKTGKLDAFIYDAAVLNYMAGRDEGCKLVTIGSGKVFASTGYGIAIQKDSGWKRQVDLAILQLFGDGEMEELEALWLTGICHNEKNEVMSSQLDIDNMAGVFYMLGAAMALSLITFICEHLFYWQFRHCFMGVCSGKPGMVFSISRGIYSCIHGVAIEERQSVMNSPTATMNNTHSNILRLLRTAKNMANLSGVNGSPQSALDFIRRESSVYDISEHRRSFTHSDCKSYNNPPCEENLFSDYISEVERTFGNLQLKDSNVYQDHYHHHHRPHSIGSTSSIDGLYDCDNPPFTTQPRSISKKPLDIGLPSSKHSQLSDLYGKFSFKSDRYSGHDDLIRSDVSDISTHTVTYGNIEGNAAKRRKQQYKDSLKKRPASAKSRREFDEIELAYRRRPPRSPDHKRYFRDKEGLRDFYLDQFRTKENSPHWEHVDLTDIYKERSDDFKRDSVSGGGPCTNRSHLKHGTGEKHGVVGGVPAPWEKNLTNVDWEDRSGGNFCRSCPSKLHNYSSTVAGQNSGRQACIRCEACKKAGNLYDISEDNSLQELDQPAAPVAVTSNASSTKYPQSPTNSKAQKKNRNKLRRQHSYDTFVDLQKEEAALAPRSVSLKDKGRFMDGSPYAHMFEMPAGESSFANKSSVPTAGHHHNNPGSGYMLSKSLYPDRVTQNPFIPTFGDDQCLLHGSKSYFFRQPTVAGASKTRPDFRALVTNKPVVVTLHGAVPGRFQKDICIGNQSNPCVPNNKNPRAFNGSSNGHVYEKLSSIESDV
T3 sequence (Q00959 whole entry, other chains not shown): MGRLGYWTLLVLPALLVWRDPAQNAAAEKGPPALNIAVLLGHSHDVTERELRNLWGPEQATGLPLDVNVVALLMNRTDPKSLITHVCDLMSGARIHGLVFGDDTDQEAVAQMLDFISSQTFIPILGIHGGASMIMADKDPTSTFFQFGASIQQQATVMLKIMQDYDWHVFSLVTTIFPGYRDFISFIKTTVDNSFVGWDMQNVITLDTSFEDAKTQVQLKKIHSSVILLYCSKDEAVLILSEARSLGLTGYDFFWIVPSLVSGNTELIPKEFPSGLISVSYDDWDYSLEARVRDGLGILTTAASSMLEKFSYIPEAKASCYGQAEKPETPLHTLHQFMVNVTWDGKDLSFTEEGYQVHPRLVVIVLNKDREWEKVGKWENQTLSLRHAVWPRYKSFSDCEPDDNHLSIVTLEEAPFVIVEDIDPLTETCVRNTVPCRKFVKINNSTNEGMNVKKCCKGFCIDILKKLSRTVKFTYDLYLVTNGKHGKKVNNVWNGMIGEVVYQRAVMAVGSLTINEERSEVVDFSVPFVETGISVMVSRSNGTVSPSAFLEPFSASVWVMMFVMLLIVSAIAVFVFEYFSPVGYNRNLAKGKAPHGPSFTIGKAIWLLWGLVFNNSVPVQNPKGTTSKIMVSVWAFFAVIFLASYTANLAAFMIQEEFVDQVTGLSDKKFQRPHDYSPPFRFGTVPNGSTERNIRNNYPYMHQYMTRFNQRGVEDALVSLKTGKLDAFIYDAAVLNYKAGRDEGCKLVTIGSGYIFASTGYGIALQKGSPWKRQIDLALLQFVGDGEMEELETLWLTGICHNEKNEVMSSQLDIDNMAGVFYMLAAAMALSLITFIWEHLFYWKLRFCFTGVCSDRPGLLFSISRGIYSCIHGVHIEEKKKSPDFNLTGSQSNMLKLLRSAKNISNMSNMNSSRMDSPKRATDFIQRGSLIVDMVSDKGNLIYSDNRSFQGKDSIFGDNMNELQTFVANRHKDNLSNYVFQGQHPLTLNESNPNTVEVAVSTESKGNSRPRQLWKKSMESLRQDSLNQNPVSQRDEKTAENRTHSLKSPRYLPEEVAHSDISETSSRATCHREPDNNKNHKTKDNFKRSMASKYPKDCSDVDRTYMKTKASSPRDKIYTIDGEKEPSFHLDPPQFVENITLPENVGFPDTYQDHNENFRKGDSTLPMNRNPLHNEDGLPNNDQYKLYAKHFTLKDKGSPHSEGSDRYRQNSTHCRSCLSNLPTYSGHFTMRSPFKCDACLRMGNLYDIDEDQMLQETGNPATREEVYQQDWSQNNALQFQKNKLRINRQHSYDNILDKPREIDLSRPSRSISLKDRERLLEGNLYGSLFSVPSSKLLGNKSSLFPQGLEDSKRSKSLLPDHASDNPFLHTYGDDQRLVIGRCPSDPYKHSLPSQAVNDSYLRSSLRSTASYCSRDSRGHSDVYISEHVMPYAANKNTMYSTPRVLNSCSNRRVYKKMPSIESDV

For the molecule `CNc1ccc(C#CCCN2CCC(Cc3ccccc3)CC2)cc1`, the IC50 at D(2) dopamine receptor is 0.3 µM; in [1] it was 0.46 µM; in experiment [2], greater than 100 µM; in experiment [3], 84 µM; in experiment [4] it was 1 µM.
Consider `Fc1ccc(C#CCCN2CCC(Cc3ccccc3)CC2)cc1`, for which the IC50 in experiment [5] was greater than 100 µM; in experiment [6], 2.7 µM; in experiment [7], greater than 100 µM.
Take `O=[N+]([O-])c1ccc(C#CCCN2CCC(Cc3ccccc3)CC2)cc1`: the concentration for half-maximal inhibition (IC50) in experiment [5] and in experiment [7] was greater than 100 µM throughout.
For the molecule `Nc1ccc(C#CCCN2CCC(Cc3ccccc3)CC2)cc1N`, the half-maximal inhibitory concentration (IC50) in experiment [5] was greater than 100 µM; in experiment [8], 1 µM; in experiment [6] it was 0.19 µM; at D(2) dopamine receptor it was 1.1 µM; in [7], greater than 100 µM.
For the molecule `CC(=O)Nc1ccc(C#CCN2CCC(Cc3ccccc3)CC2)cc1`, the IC50 in experiment [1] was 13 µM; in [2] it was greater than 100 µM; in [3] it was 56 µM.
Turning to `Nc1ccc(C#CCCN2CCC(O)(Cc3ccccc3)CC2)cc1`, the concentration for half-maximal inhibition (IC50) in experiment [5] was greater than 100 µM; in experiment [8], 63 µM; in experiment [6], 0.83 µM; at D(2) dopamine receptor it was 15 µM.
With `Clc1cccc(C#CCCN2CCC(Cc3ccccc3)CC2)c1`, the IC50 is greater than 100 µM in experiment [5], 3.8 µM in experiment [6] and greater than 100 µM in experiment [7].
Regarding `Nc1ccc(C#CCCN2CCC(O)(Cc3ccc(F)cc3)CC2)cc1`, the IC50 is 29 µM in experiment [5]; 31 µM in [8]; 0.65 µM in experiment [6]; 7.9 µM at D(2) dopamine receptor; greater than 100 µM in [7].
With `Nc1ccc(C#CCN2CCC(Cc3ccccc3)CC2)cc1`, the IC50 in experiment [5] and in [7] was greater than 100 µM each time.
On to `NCc1cccc(C#CCCN2CCC(Cc3ccccc3)CC2)c1`, for which the IC50 on D(2) dopamine receptor is 0.3 µM; in experiment [1], 0.52 µM; in [2], greater than 100 µM; in experiment [4], 0.8 µM.
For `Cc1ccc(C#CCCN2CCC(Cc3ccccc3)CC2)cc1`, the values for the half-inhibitory concentration (IC50) in experiment [5], in experiment [6] and in experiment [7] were 42 µM, 4.2 µM and greater than 100 µM, respectively.
The matching figures for `Nc1ccccc1C#CCCN1CCC(Cc2ccccc2)CC1`: 70 µM, 1.1 µM and greater than 100 µM.
The matching figures for `COc1ccc(C#CCCN2CCC(Cc3ccccc3)CC2)cc1`: greater than 100 µM, 2.6 µM and greater than 100 µM.
As for `Nc1cccc(C#CCCN2CCC(Cc3ccccc3)CC2)c1`, the IC50 in experiment [5] was greater than 100 µM; in experiment [6] it was 1.1 µM; in [7], greater than 100 µM.
For `CS(=O)(=O)Nc1ccc(C#CCCCN2CCC(Cc3ccccc3)CC2)cc1`, the IC50 was 2.3 µM on D(2) dopamine receptor; 0.28 µM in experiment [1]; greater than 100 µM in experiment [2]; greater than 100 µM in experiment [3]; 1.1 µM in experiment [4].
For `Nc1ccc(C#CCCCN2CCC(Cc3ccccc3)CC2)cc1`, the IC50 in experiment [5] was 12 µM; in experiment [6] it was 0.38 µM; in experiment [7] it was greater than 100 µM.
As for `Oc1ccc(C#CCN2CCC(Cc3ccccc3)CC2)cc1`, the 50% inhibitory concentration (IC50) is greater than 100 µM in [5]; 1.5 µM in [8]; 0.1 µM in [6]; 1.7 µM on D(2) dopamine receptor; greater than 100 µM in [7].
Consider `Clc1ccccc1C#CCCN1CCC(Cc2ccccc2)CC1`, for which the results for the IC50 in experiment [5], in [6] and in experiment [7] were 85 µM, 1.2 µM and greater than 100 µM, respectively.
Molecule `Nc1ccc(C#CCCN2CCC(Cc3ccc(Cl)cc3)CC2)cc1` displayed an IC50 in [6] of 1.2 µM. This lies in the single-digit micromolar range.
Consider `Nc1ccc(C#CCCN2CCC(Cc3ccc(F)cc3)CC2)cc1`, for which the IC50 in experiment [5] is 70 µM; in [8], 0.7 µM; in experiment [6], 0.26 µM; at D(2) dopamine receptor it was 0.4 µM; in experiment [7], greater than 100 µM.
On to `CC(=O)Nc1ccc(C#CCCCN2CCC(Cc3ccccc3)CC2)cc1`, for which the 50% inhibitory concentration (IC50) in experiment [1] was 1.4 µM; in [2] it was greater than 100 µM; in [3], greater than 100 µM.
As for `Clc1ccc(C#CCCN2CCC(Cc3ccccc3)CC2)cc1`, the IC50 in experiment [5] was 47 µM; in experiment [6], 4 µM; in experiment [7], greater than 100 µM.
With `NS(=O)(=O)c1ccc(C#CCCN2CCC(Cc3ccccc3)CC2)cc1`, the IC50 was 0.1 µM at D(2) dopamine receptor; 0.31 µM in experiment [1]; greater than 100 µM in experiment [2]; 22 µM in experiment [3]; 1.4 µM in experiment [4].
`Nc1ccc(C#CCCN2CCC(Cc3ccccc3)CC2)cc1`: the values for the 50% inhibitory concentration (IC50) (in experiment [8]; in experiment [6]; on D(2) dopamine receptor) were 1 µM, 0.43 µM and 0.8 µM, respectively.
For `Oc1ccc(C#CCCN2CCC(Cc3ccccc3)CC2)cc1`, the IC50 in experiment [5] was greater than 100 µM; in experiment [8], 0.58 µM; in experiment [6] it was 0.17 µM; at D(2) dopamine receptor, 0.29 µM.
With `CC(=O)Nc1ccc(C#CCCN2CCC(Cc3ccccc3)CC2)cc1`, the half-maximal inhibitory concentration (IC50) on D(2) dopamine receptor is 0.1 µM; in experiment [1], 0.26 µM; in experiment [2] it was greater than 100 µM; in [3], greater than 100 µM; in experiment [4] it was 1.1 µM.
With `Cc1ccc(CC2CCN(CCC#Cc3ccc(N)cc3)CC2)cc1`, the IC50 in experiment [5] amounted to 75 µM; in [8], 1.2 µM; in [6] it was 0.31 µM; on D(2) dopamine receptor, 0.8 µM; in experiment [7], 27 µM.
With `CN(C)c1ccc(C#CCCN2CCC(Cc3ccccc3)CC2)cc1`, the values for the 50% inhibitory concentration (IC50) in [1], in experiment [2] and in [3] were 15 µM, greater than 100 µM and greater than 100 µM, respectively.
With `Cc1ccc(CC2(O)CCN(CCC#Cc3ccc(N)cc3)CC2)cc1`, the IC50 was 68 µM in experiment [5]; 85 µM in experiment [8]; 0.37 µM in experiment [6]; 10 µM at D(2) dopamine receptor; greater than 100 µM in experiment [7].
Consider `NC(=O)c1ccc(C#CCCN2CCC(Cc3ccccc3)CC2)cc1`, for which the IC50 in experiment [1] is 2 µM; in experiment [2], greater than 100 µM; in experiment [3], greater than 100 µM.

As usually defined, the IC50 is the concentration at which inhibition is half-maximal. Lower therefore signals higher potency.

Values taken from ChEMBL document CHEMBL1132273, “Subtype-selective N-methyl-D-aspartate receptor antagonists: synthesis and biological evaluation of 1-(arylalkynyl)-4-benzylpiperidines” (J Med Chem, 1999).
